These results are taken from PubChem BioAssay.

In general, viability refers to a read-out of living cells in per cent, often relative to untreated cells. The inhibition is the drop in the measured response relative to a control, in per cent.

A short description of assay [1]: Her2 expression decrease, cell viability multiplex – SKBR3 breast tumor cells, AlphaScreen, ATP viability, primary screen (AID 461).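 On Her2 level: lower value means less Her2 protein in the cells.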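 On viability: percent of carrier control wells set as 100% viability.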 The conditions noted are these: SKBR3 Her2 protein level, 18-24 h, measured here: SKBR3 viability, ATP luminescence, at 10 µM. (In general: Alpha assays give light when donor and acceptor beads are brought close together.)
Assay [2] addresses Receptor tyrosine-protein kinase erbB-2 (Homo sapiens) (UniProt P04626). The assay is described as above. Particulars: 18-24 h, at 10 µM, stronger effect = lower value.
Assay [3] can be described thus: reduced viability of SK-BR-3 breast cancer cells – cell-based, 24 h, human, pilot screen (AID 572;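 active means viability at or below 10% of carrier control in both of two separate runs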;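 further: compound exposure lasted between 18 and 24 h rather than exactly 24 h; 100% = carrier-treated control wells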). The conditions noted are these: SK-BR-3 viability, CellTiter-Glo luminescence, at 10 µM, stronger effect = lower value. On the technique in general: ATP-based viability assays read luminescence as a measure of living cells.
The nature of assay [4]: HUVEC growth inhibition – cell-based, human, primary screen (AID 575;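 active means viability at or below 30% in both replicate assays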;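 further: 100% = median of untreated cell wells with 0.1% DMSO on each plate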). The conditions noted are these: HUVEC proliferation, CellTiter-Glo luminescence, 72 h; at 10 µM; stronger effect = lower value. Put shortly: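 Test system: HUVEC primary cells. Quantity: 1250 endothelial cells in each well. Dosing: single-point 10 µM, DMSO 0.1% final. Incubation: 72 h treatment at 37 °C. Measured by: CTG luminescence. Control set: DMSO cell controls and MePR drug controls. Plate: collagen-coated 384-well format.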

Assay [5] in a line: H69AR cell proliferation blockers – human, duplicate replicates, primary screen (AID 580;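 active means viability at or under a set limit in both replicates, limit being median viability minus 3 SD, cut at about 48% in these data, passing the limit was not always enough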;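 further: 100% = mean luminescence of untreated wells and 0% = no signal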). The conditions noted are these: H69AR lung tumor cells viability, ATP luminescence, 72 h; at 10 µM; stronger effect = lower value.
A short description of assay [6]: MRP1 drug-resistance reversers in H69AR cells – cell-based, doxorubicin co-treatment, pilot screen (AID 601;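 active means viability loss from added drug above about 55%, and viability with drug at most 40%, in both replicates, limit read from the data, passing the limit was not always enough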). The conditions noted are these: CellTiter-Glo, 72 h, at 10 µM; for differential viability (reversal): stronger effect = higher value.
Assay [7] in a line: yeast transport mutant growth inhibition pilot in 384-well plates, post-Golgi transport modulator project (AID 636; in the data active means inhibition above about 31%). The conditions noted are these: absorbance 615 nm, about 18 h, stronger effect = higher value.
The nature of assay [8]: growth suppression of yeast trafficking mutant, preliminary HTS, modulators of trafficking downstream of Golgi apparatus project, 1536-format plate, OD 615 nm (AID 637; in the data active means inhibition above about 30%). The conditions noted are these: yeast transport mutant growth, absorbance 615 nm, 18 h; stronger effect = higher value.
[9] abbreviates: H69AR cells + 2 uM doxorubicin, measured here: viability with 2 uM doxorubicin, stronger effect = lower value.
The mark [10] stands for this setting: H69AR cells, compound alone cytotoxicity.

Active and inactive are the calls of the source.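 How the source made its calls, unless noted: active means Her2 level under about 52% in both replicate screens, with viability over 70% of control (limit read from the data); inconclusive means Her2 under the limit in one screen only, or viability under 70%; inactive means Her2 level above the set limit.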

Sequence of Receptor tyrosine-protein kinase erbB-2 (Homo sapiens) (P04626 whole entry, looked up): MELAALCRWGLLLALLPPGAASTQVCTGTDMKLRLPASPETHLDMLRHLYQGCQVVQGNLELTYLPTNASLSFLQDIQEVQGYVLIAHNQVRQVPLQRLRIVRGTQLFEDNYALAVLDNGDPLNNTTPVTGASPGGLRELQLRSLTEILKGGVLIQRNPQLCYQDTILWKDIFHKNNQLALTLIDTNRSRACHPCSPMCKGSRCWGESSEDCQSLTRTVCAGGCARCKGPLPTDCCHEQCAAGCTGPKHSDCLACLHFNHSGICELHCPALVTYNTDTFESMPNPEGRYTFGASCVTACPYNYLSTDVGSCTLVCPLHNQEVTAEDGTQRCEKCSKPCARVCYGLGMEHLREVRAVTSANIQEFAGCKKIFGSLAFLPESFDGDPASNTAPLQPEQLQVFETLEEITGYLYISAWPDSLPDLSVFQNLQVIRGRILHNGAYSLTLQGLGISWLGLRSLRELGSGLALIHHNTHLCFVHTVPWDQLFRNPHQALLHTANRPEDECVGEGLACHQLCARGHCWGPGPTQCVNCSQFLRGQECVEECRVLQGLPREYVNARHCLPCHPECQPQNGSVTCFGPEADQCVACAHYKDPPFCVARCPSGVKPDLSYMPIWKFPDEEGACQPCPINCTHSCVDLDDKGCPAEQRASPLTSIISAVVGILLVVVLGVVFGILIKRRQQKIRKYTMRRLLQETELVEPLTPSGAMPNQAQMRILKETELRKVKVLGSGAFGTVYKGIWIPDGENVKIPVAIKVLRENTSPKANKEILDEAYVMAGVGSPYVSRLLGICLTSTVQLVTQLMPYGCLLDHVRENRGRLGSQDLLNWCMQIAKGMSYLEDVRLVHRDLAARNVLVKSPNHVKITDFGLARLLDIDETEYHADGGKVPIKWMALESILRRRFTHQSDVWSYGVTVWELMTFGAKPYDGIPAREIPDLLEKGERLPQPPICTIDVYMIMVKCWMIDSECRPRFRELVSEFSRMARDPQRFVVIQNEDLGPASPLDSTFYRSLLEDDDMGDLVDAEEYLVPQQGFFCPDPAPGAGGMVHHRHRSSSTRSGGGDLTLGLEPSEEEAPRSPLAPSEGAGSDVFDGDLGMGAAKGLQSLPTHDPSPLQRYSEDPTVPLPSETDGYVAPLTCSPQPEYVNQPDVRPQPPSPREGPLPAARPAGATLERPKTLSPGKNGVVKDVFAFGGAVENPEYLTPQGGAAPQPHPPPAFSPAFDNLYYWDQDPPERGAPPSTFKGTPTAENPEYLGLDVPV

As to `COc1ccc(N2CCN(c3ccc(NC(=O)C4CCCCC4)cc3C#N)CC2)cc1`, the viability is 98% in assay [1]; 98% (inactive) in assay [3]; 78.6% (inactive) in assay [4]; 93% (inactive) in assay [5]; 90.4% in assay [6] (setting [9]); 93% in assay [6] (setting [10]). In addition, the Her2 level in assay [2] is 84% (inactive). For the same compound, the differential viability (reversal) in assay [6] (H69AR cells + 2 uM doxorubicin) is 2.67% (inactive). Besides, the inhibition is -1.76% (inactive) in assay [7] and -2.22% (inactive) in assay [8].

Take `Cc1cc(C(=O)OCC(=O)N2c3ccccc3CC2C)c(C)o1` (stereo not given): the viability in assay [1] is 90.5%; in assay [3] it was 90.5% (inactive); in assay [4], 101% (inactive); in assay [5] it was 100% (inactive); in assay [6] (setting [9]), 90.8%; in assay [6] (setting [10]), 100%. The Her2 level in assay [2] is 86.5% (inactive). Further, in assay [6] (H69AR cells + 2 uM doxorubicin), the differential viability (reversal) was 9.63% (inactive). Moreover, the inhibition is -4.05% (inactive) in assay [7] and -4.75% (inactive) in assay [8].

`C=CCNC(=O)c1cc(-c2ccccc2O)on1`: the viability in assay [1] was 97%; in assay [3] it was 97% (inactive); in assay [4] it was 99.1% (inactive); in assay [5] it was 86.7% (inactive); in assay [6] (setting [9]), 86.7%; in assay [6] (setting [10]), 86.7%. Moreover, the Her2 level in assay [2] is 82.5% (inactive). In addition, the differential viability (reversal) in assay [6] (H69AR cells + 2 uM doxorubicin) was 0.065% (inactive). Further, the figures for the inhibition in assay [7] and in assay [8] were 2.18% (inactive) and 4.17% (inactive), respectively.

Consider `COC(=O)CNC(=O)c1c(C)cc(=O)oc1C`, for which the viability in assay [1] was 89.5%; in assay [3], 89.5% (inactive); in assay [4], 90.3% (inactive); in assay [5] it was 97.1% (inactive); in assay [6] (setting [9]), 91.4%; in assay [6] (setting [10]), 97.1%. For the same compound, the Her2 level in assay [2] was 104% (inactive). For the same compound, the differential viability (reversal) in assay [6] (H69AR cells + 2 uM doxorubicin) was 5.65% (inactive). In addition, the inhibition in assay [7] is -4.27% (inactive); in assay [8] it was -8.55% (inactive).

In the case of `COc1ccc(N2CCN(C(c3cccs3)c3nnnn3C3CCCC3)CC2)cc1` (stereo not given), the viability in assay [1] was 90.5%; in assay [3] it was 90.5% (inactive); in assay [4], 69.3% (inactive); in assay [5], 70% (inactive); in assay [6] (setting [9]), 87.5%; in assay [6] (setting [10]) it was 70%. Also, the Her2 level in assay [2] is 95% (inactive). Moreover, the differential viability (reversal) in assay [6] (H69AR cells + 2 uM doxorubicin) is -17.6% (inactive). Moreover, the inhibition in assay [7] is -3.25% (inactive); in assay [8], -5.87% (inactive).

On to `COCc1cc(C)c2c(N)c(C#N)sc2n1`, for which the viability in assay [1] is 88%; in assay [3], 88% (inactive); in assay [4], 91.5% (inactive); in assay [5], 99.6% (inactive); in assay [6] (setting [9]) it was 84.3%; in assay [6] (setting [10]), 99.6%. Further, the Her2 level in assay [2] is 100% (inactive). Further, the differential viability (reversal) in assay [6] (H69AR cells + 2 uM doxorubicin) was 15.3% (inactive). Moreover, the values for the inhibition in assay [7] and in assay [8] were -1.32% (inactive) and -2.55% (inactive), respectively.

In the case of `Cc1ccc(CNC(=O)C2CCN(S(=O)(=O)c3c(C)noc3C)CC2)cc1`, the viability in assay [1] was 100%; in assay [3] it was 100% (inactive); in assay [4] it was 106% (inactive); in assay [5], 104% (inactive); in assay [6] (setting [9]), 97.4%; in assay [6] (setting [10]), 104%. Moreover, the Her2 level in assay [2] was 102% (inactive). Besides, the differential viability (reversal) in assay [6] (H69AR cells + 2 uM doxorubicin) was 6.84% (inactive). The inhibition in assay [7] is -0.53% (inactive); in assay [8], -4.44% (inactive).

With `COc1ccc(Cn2nnnc2C(c2cccs2)N2CCOCC2)cc1` (stereo not given), the viability in assay [1] was 105%; in assay [3], 105% (inactive); in assay [4], 90.9% (inactive); in assay [5] it was 109% (inactive); in assay [6] (setting [9]), 111%; in assay [6] (setting [10]), 109%. The Her2 level in assay [2] was 123% (inactive). Further, in assay [6] (H69AR cells + 2 uM doxorubicin), the differential viability (reversal) is -1.24% (inactive). In addition, the inhibition in assay [7] was 3.16% (inactive); in assay [8] it was 5.33% (inactive).

`CCOC(=O)C1CCCN(C(=O)c2cc3c(C)nc4ccccc4c3o2)C1` (stereo not given): the viability in assay [1] was 86%; in assay [3] it was 86% (inactive); in assay [4] it was 71.7% (inactive); in assay [5], 74.7% (inactive); in assay [6] (setting [9]), 36.2%; in assay [6] (setting [10]) it was 74.7%. Moreover, the Her2 level in assay [2] is 99% (inactive). Further, the differential viability (reversal) in assay [6] (H69AR cells + 2 uM doxorubicin) is 38.5% (inactive). The results for the inhibition in assay [7] and in assay [8] were -1.87% (inactive) and 16.7% (inactive), respectively.

As for `COc1ccc(N2C(=O)CC(N3CCN(c4ccccc4F)CC3)C2=O)cc1` (stereo not given), the viability in assay [1] was 88%; in assay [3], 88% (inactive); in assay [4], 91.1% (inactive); in assay [5], 105% (inactive); in assay [6] (setting [9]), 103%; in assay [6] (setting [10]), 105%. Also, the Her2 level in assay [2] is 98% (inactive). Besides, the differential viability (reversal) in assay [6] (H69AR cells + 2 uM doxorubicin) is 2.14% (inactive). Further, the inhibition in assay [7] is -1.07% (inactive); in assay [8], 2.26% (inactive).

In the case of `COC(=O)c1ccc(CSc2nc3c(cnn3-c3ccc(F)cc3)c(=O)[nH]2)o1`, the viability was 99% in assay [1]; 99% (inactive) in assay [3]; 65.3% (inactive) in assay [4]; 92.5% (inactive) in assay [5]; 96.9% in assay [6] (setting [9]); 92.5% in assay [6] (setting [10]). In assay [2], the Her2 level was 101% (inactive). The differential viability (reversal) in assay [6] (H69AR cells + 2 uM doxorubicin) was -4.38% (inactive). Moreover, the inhibition was -2.19% (inactive) in assay [7] and -1.9% (inactive) in assay [8].

For `CN(C)S(=O)(=O)c1ccc(C(=O)Nc2ccccc2C(=O)O)cc1`, the viability in assay [1] is 102%; in assay [3], 102% (inactive); in assay [4], 102% (inactive); in assay [5], 94.6% (inactive); in assay [6] (setting [9]) it was 95.7%; in assay [6] (setting [10]), 94.6%. Moreover, the Her2 level in assay [2] was 88.5% (inactive). The differential viability (reversal) in assay [6] (H69AR cells + 2 uM doxorubicin) is -1.06% (inactive). Further, the results for the inhibition in assay [7] and in assay [8] were -3.03% (inactive) and -3.17% (inactive), respectively.

Take `CCc1nn2c(N3CCOCC3)cc(C)nc2c1-c1ccc(F)cc1`: the viability in assay [1] was 92%; in assay [3] it was 92% (inactive); in assay [4], 86.2% (inactive); in assay [5], 93.4% (inactive); in assay [6] (setting [9]) it was 62%; in assay [6] (setting [10]), 93.4%. Besides, the Her2 level in assay [2] is 84% (inactive). Further, the differential viability (reversal) in assay [6] (H69AR cells + 2 uM doxorubicin) was 31.5% (inactive). Also, the inhibition in assay [7] is -6.16% (inactive); in assay [8] it was 1.75% (inactive).

In the case of `COC(=O)c1ccc(NC(=O)C(C)N2C(=O)c3ccccc3C2=O)cc1` (stereo not given), the viability is 109% in assay [1]; 109% (inactive) in assay [3]; 108% (inactive) in assay [4]; 108% (inactive) in assay [5]; 92.8% in assay [6] (setting [9]); 108% in assay [6] (setting [10]). Moreover, the Her2 level in assay [2] was 94% (inactive). Further, the differential viability (reversal) in assay [6] (H69AR cells + 2 uM doxorubicin) was 14.8% (inactive). Also, the inhibition in assay [7] was 0.41% (inactive); in assay [8], -3.65% (inactive).

Regarding `CCCn1c2c(c(O)c(C(=O)Nc3ccc(C)cn3)c1=O)CCCC2`, the viability in assay [1] was 102%; in assay [3], 102% (inactive); in assay [4], 96.8% (inactive); in assay [5], 88% (inactive); in assay [6] (setting [9]), 97.9%; in assay [6] (setting [10]), 88%. The Her2 level in assay [2] is 82.5% (inactive). Besides, the differential viability (reversal) in assay [6] (H69AR cells + 2 uM doxorubicin) was -9.88% (inactive). Also, the inhibition in assay [7] is -2.89% (inactive); in assay [8], -5.81% (inactive).
